Results of several laboratories.
Organism: Pseudomonas aeruginosa
Read-out: microbial growth

Structure (SMILES) | assay | test system | setting | MIC
Cc1ccc2[nH]nc(-c3nnc(Nc4ccc(Br)cc4)s3)c2c1 | – | ATCC27853 | – | 243 µg/mL
CCCCCCC#Cc1cncc(-c2nnc(SCc3ccc(Cl)cc3)n2CCCN)c1 | broth dilution | DSM1128 | – | > 64 µg/mL
C[C@H]1COc2c(N3CCN(C)CC3)c(F)cc3c(=O)c(C(=O)O)cn1c23 | – | ATCC27853 | drug-resistant strain | 1 µg/mL
CN(C)[C@@H]1C(O)=C(C(N)=O)C(=O)[C@@]2(O)C(O)=C3C(=O)c4c(O)cccc4[C@@](C)(O)[C@H]3C[C@@H]12 | broth dilution | ATCC27853 | – | 16 µg/mL
Cc1ccc2[nH]nc(-c3nnc(Nc4ccc(O)cc4)s3)c2c1 | – | ATCC27853 | – | 63.9 µg/mL
COc1ccc2ccc(O)c(/C=N/[C@H]3CCCC[C@H]3/N=C/c3ccc(-c4ccccc4)cc3O)c2c1 | broth dilution | – | clinical isolate | > 40 µM
CCCCCCCCN=c1ccn(CCCCCCCCCCn2ccc(=NCCCCCCCC)cc2)cc1 | – | PAO1 | – | 2 µM
Cc1ccc2[nH]nc(-c3nnc(Nc4ccc(Cl)c(Cl)c4)s3)c2c1 | – | ATCC27853 | – | 121 µg/mL
CCCCCCC#Cc1cncc(-c2nnc(SCc3ccc([N+](=O)[O-])o3)n2CCCN)c1 | broth dilution | DSM1128 | – | > 64 µg/mL
Cc1cc(O)cc(Nc2nnc(-c3n[nH]c4ccc(C)cc34)s2)c1 | – | ATCC27853 | – | 147 µg/mL
CNC(C)C1CCC(N)C(OC2C(N)CC(N)C(OC3OCC(C)(O)C(NC)C3O)C2O)O1 (stereo not shown) | broth dilution | – | – | 2 µg/mL
CCCCCCCCCCCC[N+](C)(C)Cc1ccccc1 | – | PAO1 | – | 250 µM
CCCCCCC#Cc1cncc(-c2nnc(SCc3ccc([N+](=O)[O-])cc3)n2CCCN)c1 | broth dilution | DSM1128 | – | > 64 µg/mL
COc1ccc2ccc(O)c(/C=N/[C@H]3CCCC[C@H]3/N=C/c3ccc(OCCN4CCCCC4)cc3O)c2c1 | broth dilution | – | – | > 40 µM
CC[C@H]1OC(=O)[C@H](C)[C@@H](O[C@H]2C[C@@](C)(OC)[C@@H](O)[C@H](C)O2)[C@H](C)[C@@H](O[C@@H]2O[C@H](C)C[C@H](N(C)C)[C@H]2O)[C@](C)(O)C[C@@H](C)CN(C)[C@H](C)[C@@H](O)[C@]1(C)O | broth dilution | ATCC27853 | – | 32 µg/mL
CC(C)c1ccc(/C=C2\N=C(SCC(=O)O)N(c3ccccc3)C2=O)cc1 | broth dilution | ATCC27 ATCC27853 | – | 12 µg/mL
COc1ccc2ccc(O)c(/C=N/[C@H]3CCCC[C@H]3/N=C/c3c(O)cccc3F)c2c1 | broth dilution | – | clinical isolate | > 40 µM
CCCCCCC#Cc1cncc(-c2nnc(SCc3cc(C(F)(F)F)cc(C(F)(F)F)c3)n2CCCN)c1 | broth dilution | DSM1128 | – | > 64 µg/mL
CC1(C)S[C@@H]2[C@H](NC(=O)[C@H](N)c3ccc(O)cc3)C(=O)N2[C@H]1C(=O)O | broth dilution | ATCC27853 | – | > 64 µg/mL
CC[C@H]1OC(=O)[C@H](C)[C@@H](O[C@H]2C[C@@](C)(OC)[C@@H](O)[C@H](C)O2)[C@H](C)[C@@H](O[C@@H]2O[C@H](C)C[C@H](N(C)C)[C@H]2O)[C@](C)(O)C[C@@H](C)CN(C)[C@H](C)[C@@H](O)[C@]1(C)O | – | ATCC27853 | – | < 98 µg/mL
C[C@@H](O)[C@H]1C(=O)N2C(C(=O)O)=C(S[C@@H]3CN[C@H](C(=O)N(C)C)C3)[C@H](C)[C@H]12 | broth dilution | ATCC27853 | – | 0.25 µg/mL
Cc1ccc2[nH]nc(-c3nnc(Nc4ccc([N+](=O)[O-])cc4)s3)c2c1 | – | ATCC27853 | – | 105 µg/mL
